Experimental data as given in ChEMBL document CHEMBL4689842, “EUbOPEN Chemogenomics Library wave 1” (2021).

How the values were obtained:
[1] = test system: HEK-293T; test: Multiplex assay against HEK293T; format: toxicity, cell-based; settings: human, 48 h
Outline: (§1)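 Compound was added to live cells that had been stained at seeding with Hoechst33342, BioTracker Green Microtubule Cytoskeleton Dye, MitoTracker Red and Annexin V Alexa Fluor 680, and imaging followed on a CQ1 microscope at 37°C and 5% CO2. CellPathfinder machine-learning gating divided cells into Hoechst high-intensity objects or normal cells, normal cells into healthy, pyknosed or fragmented nuclei, and pyknosed cells into mitotic or apoptotic. Tubulin, mitochondrial-mass and membrane-permeability phenotypes are per cents of healthy-nucleus cells.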

[2] = test system: Fibroblast; test: Multiplex assay against human fibroblast; format: toxicity, cell-based; outline: as §1
[3] = 1 µM, compound concentration 1 uM, replicate 1
[4] = 1 µM, compound concentration 1 uM, replicate 2
[5] = 10 µM, compound concentration 10 uM, replicate 1
[6] = 10 µM, compound concentration 10 uM, replicate 2
[7] = 12 h, 1 µM, compound concentration 1 uM, replicate 1
[8] = 12 h, 1 µM, compound concentration 1 uM, replicate 2
[9] = 12 h, 10 µM, compound concentration 10 uM, replicate 1
[10] = 12 h, 10 µM, compound concentration 10 uM, replicate 2
[11] = 24 h, 1 µM, compound concentration 1 uM, replicate 1
[12] = 24 h, 1 µM, compound concentration 1 uM, replicate 2
[13] = 24 h, 10 µM, compound concentration 10 uM, replicate 1
[14] = 24 h, 10 µM, compound concentration 10 uM, replicate 2
[15] = 48 h, 1 µM, compound concentration 1 uM, replicate 1
[16] = 48 h, 1 µM, compound concentration 1 uM, replicate 2
[17] = 48 h, 10 µM, compound concentration 10 uM, replicate 1
[18] = 48 h, 10 µM, compound concentration 10 uM, replicate 2

For CC(C)C[C@H](NC(=O)[C@H](Cc1ccccc1)NC(=O)CNC(=O)CNC(=O)[C@@H](N)Cc1ccc(O)cc1)C(=O)O [ENKEPHALIN], the “Population Healthy Nuclei (%)” value [1, 3] was 32%, the “Population Hoechst High Intensity Objects (%)” value [1, 3] was 25% and the “Population Mitochondria Different-Phenotype (%)” value [1, 3] was 26%. The “Population Mitotic Cells (%)” value [1, 3] was 51%, the “Population Normal (%)” value [1, 3] was 74% and the “Population Pyknosed Nuclei (%)” value [1, 3] was 46%. The “Total Cell Count” value [1, 3] was 212, the “Population Apoptotic (%)” value [1, 4] was 9% and the “Population Healthy Nuclei (%)” value [1, 4] was 82%. For the same compound, the “Population Mitotic Cells (%)” value [1, 4] was 90%, the “Population Pyknosed Nuclei (%)” value [1, 4] was 11% and the “Total Cell Count” value [1, 4] was 546. For the same compound, the “Population Apoptotic (%)” value [1, 5] was 40%, the “Population Healthy Nuclei (%)” value [1, 5] was 62% and the “Population Mitochondria Different-Phenotype (%)” value [1, 5] was 22%. For the same compound, the “Population Mitotic Cells (%)” value [1, 5] was 60%, the “Population Pyknosed Nuclei (%)” value [1, 5] was 27% and the “Total Cell Count” value [1, 5] was 327. For the same compound, the “Population Apoptotic (%)” value [1, 6] was 18%, the “Population Healthy Nuclei (%)” value [1, 6] was 85% and the “Population Mitochondria Different-Phenotype (%)” value [1, 6] was 4%. The “Population Mitotic Cells (%)” value [1, 6] was 82%, the “Population Pyknosed Nuclei (%)” value [1, 6] was 8% and the “Total Cell Count” value [1, 6] was 620. The “Population Apoptotic (%)” value [2, 7] was 68%, the “Population Healthy Nuclei (%)” value [2, 7] was 53% and the “Population Membrane Permeable-Phenotype (%)” value [2, 7] was 26%. The “Population Mitotic Cells (%)” value [2, 7] was 31%, the “Population Pyknosed Nuclei (%)” value [2, 7] was 20% and the “Population Tubulin-Different-Phenotype (%)” value [2, 7] was 57%. The “Total Cell Count” value [2, 7] was 95, the “Population Healthy Nuclei (%)” value [2, 8] was 82% and the “Population Pyknosed Nuclei (%)” value [2, 8] was 5%. For the same compound, the “Population Tubulin-Different-Phenotype (%)” value [2, 8] was 34%, the “Total Cell Count” value [2, 8] was 70 and the “Population Apoptotic (%)” value [2, 9] was 76%. The “Population Healthy Nuclei (%)” value [2, 9] was 39%, the “Population Membrane Permeable-Phenotype (%)” value [2, 9] was 27% and the “Population Mitotic Cells (%)” value [2, 9] was 23%. The “Population Pyknosed Nuclei (%)” value [2, 9] was 32%, the “Total Cell Count” value [2, 9] was 130 and the “Population Healthy Nuclei (%)” value [2, 10] was 86%. The “Population Tubulin-Different-Phenotype (%)” value [2, 10] was 11%, the “Total Cell Count” value [2, 10] was 62 and the “Population Healthy Nuclei (%)” value [2, 11] was 47%. For the same compound, the “Population Membrane Permeable-Phenotype (%)” value [2, 11] was 23%, the “Population Pyknosed Nuclei (%)” value [2, 11] was 26% and the “Population Tubulin-Different-Phenotype (%)” value [2, 11] was 34%. The “Total Cell Count” value [2, 11] was 111, the “Population Healthy Nuclei (%)” value [2, 12] was 84% and the “Population Pyknosed Nuclei (%)” value [2, 12] was 5%. For the same compound, the “Population Tubulin-Different-Phenotype (%)” value [2, 12] was 31%, the “Total Cell Count” value [2, 12] was 68 and the “Population Apoptotic (%)” value [2, 13] was 60%. The “Population Healthy Nuclei (%)” value [2, 13] was 52%, the “Population Membrane Permeable-Phenotype (%)” value [2, 13] was 35% and the “Population Mitotic Cells (%)” value [2, 13] was 40%. For the same compound, the “Population Pyknosed Nuclei (%)” value [2, 13] was 22%, the “Total Cell Count” value [2, 13] was 129 and the “Population Healthy Nuclei (%)” value [2, 14] was 86%. The “Population Pyknosed Nuclei (%)” value [2, 14] was 7%, the “Population Tubulin-Different-Phenotype (%)” value [2, 14] was 15% and the “Total Cell Count” value [2, 14] was 86. The “Population Apoptotic (%)” value [2, 15] was 63%, the “Population Healthy Nuclei (%)” value [2, 15] was 45% and the “Population Membrane Permeable-Phenotype (%)” value [2, 15] was 15%. For the same compound, the “Population Pyknosed Nuclei (%)” value [2, 15] was 22%, the “Total Cell Count” value [2, 15] was 96 and the “Population Apoptotic (%)” value [2, 16] was 100%. The “Population Healthy Nuclei (%)” value [2, 16] was 73%, the “Population Membrane Permeable-Phenotype (%)” value [2, 16] was 22% and the “Population Mitotic Cells (%)” value [2, 16] was 0%. For the same compound, the “Population Pyknosed Nuclei (%)” value [2, 16] was 1%, the “Total Cell Count” value [2, 16] was 81 and the “Population Apoptotic (%)” value [2, 17] was 35%. For the same compound, the “Population Healthy Nuclei (%)” value [2, 17] was 59%, the “Population Membrane Permeable-Phenotype (%)” value [2, 17] was 26% and the “Population Mitotic Cells (%)” value [2, 17] was 64%. The “Population Pyknosed Nuclei (%)” value [2, 17] was 12%, the “Population Tubulin-Different-Phenotype (%)” value [2, 17] was 31% and the “Total Cell Count” value [2, 17] was 130. The “Population Healthy Nuclei (%)” value [2, 18] was 76%, the “Population Membrane Permeable-Phenotype (%)” value [2, 18] was 18% and the “Population Mitotic Cells (%)” value [2, 18] was 0%. For the same compound, the “Population Pyknosed Nuclei (%)” value [2, 18] was 0%, the “Population Tubulin-Different-Phenotype (%)” value [2, 18] was 24% and the “Total Cell Count” value [2, 18] was 118.
